According to the array DNA melting data of Ke et al. (doi:10.1101/2024.01.08.574731):

Legend:
[1] = melting temperature; fluorescence melt of hairpins on a sequencing array, two-state fit, raised by 9.35 °C to match UV melts; conditions: sodium 0.088 M
Procedure, shortened: (§1)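 Two-state fits, bootstrapped, provided melting temperature and folding enthalpy from Cy3 fluorescence normalised to pre-quench Cy3 and to control constructs. Library hairpins with annealed Cy3 and quencher oligos were imaged on a sequenced MiSeq flow cell in 50 mM Na-HEPES pH 8.0, 25 mM NaCl, at 2.5 °C intervals up to 60 °C. Four replicates were combined with inverse-variance weighting. A 9.35 °C upward shift was applied to fitted temperatures to match UV melts.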

[2] = folding enthalpy; higher = less favourable; fluorescence melt of hairpins on a sequencing array, two-state fit; conditions: sodium 0.088 M
Procedure, shortened: as §1

Sequence	Tm [1]	folding enthalpy [2]
GCTATGCGAAAGCTTAGC ((((.((....)).))))	60.8 °C	-28.9 kcal/mol
GCTATGCGAAAGCTTGGC ((.(.((....)).).))	42.1 °C	-24.6 kcal/mol
GCTATGGAAACATAGC ((((((....))))))	55.6 °C	-35.4 kcal/mol
GCTATGTCGAAAGACAGC (((..(((....))))))	41.5 °C	-14 kcal/mol
GCTATTCGAAAGAAGAGC (((.(((....))).)))	51.1 °C	-39.9 kcal/mol
GCTCAACGAAAGTTAGC (((.(((....))))))	41.1 °C	-22.2 kcal/mol
GCTCAAGCGAAAGCTAGC (((..(((....))))))	40.6 °C	-14.1 kcal/mol
GCTCAAGGAAACTTGAAC (.(((((....))))).)	31.8 °C	-15 kcal/mol
GCTCACCGAAAGGTAGC (((.(((....))))))	50.2 °C	-22.4 kcal/mol
GCTCACGAAAGTGATAGC ((((((....)))..)))	47.4 °C	-17.4 kcal/mol
GCTCACGAAAGTGCAGC ((((((....))).)))	52 °C	-22.9 kcal/mol
GCTCACGAAAGTGCTAGC ((((((....)))..)))	35.8 °C	-15.6 kcal/mol
GCTCACGAAAGTGGTAGC ((((((....)))..)))	44.7 °C	-19.7 kcal/mol
GCTCACGGAAACGTGAAC (.(((((....))))).)	42.3 °C	-13 kcal/mol
GCTCACGGAAACGTGGGC ((.((((....)))).))	59.6 °C	-47.8 kcal/mol
GCTCAGCGAAAGCAGAGC ((((.((....)).))))	67.3 °C	-36.3 kcal/mol
GCTCAGCGAAAGCAGCGC ((.(.((....)).).))	49.4 °C	-18 kcal/mol
GCTCAGCGAAAGCATAGC (((..((....))..)))	38.5 °C	-16 kcal/mol
GCTCAGCGAAAGCGCAGC (((..((....))..)))	45.7 °C	-14.8 kcal/mol

Sequence	Tm [1]	folding enthalpy [2]
GCTCAGCGAAAGCGGCGC ((.(.((....)).).))	58.4 °C	-19.5 kcal/mol
GCTCAGCGAAAGCGGTGC ((.(.((....)).).))	55.2 °C	-17.8 kcal/mol
GCTCATGGAAACATGGGC ((.((((....)))).))	53 °C	-34.2 kcal/mol
GCTCCAGCGAAAGCTAGC (((..(((....))))))	34 °C	-8.7 kcal/mol
GCTCCAGGAAACCAGAGC ((((..(....)..))))	34.4 °C	-19.4 kcal/mol
GCTCCCCGAAAGGGCAGC (((.(((....))).)))	48 °C	-21 kcal/mol
GCTCCCGAAAGGGATAGC ((((((....)))..)))	48.4 °C	-17.5 kcal/mol
GCTCCCGAAAGGGCTAGC ((((((....)))..)))	38.6 °C	-12.8 kcal/mol
GCTCCCGAAAGGGTAAGC ((((((....)))..)))	46.2 °C	-20.7 kcal/mol
GCTCCGCGAAAGCAGGGC ((.(.((....)).).))	50.1 °C	-16 kcal/mol
GCTCCGCGAAAGCGAGGC ((..(((....)))..))	55.6 °C	-14.4 kcal/mol
GCTCCGCGAAAGCGTAGC (((.(((....))).)))	51.8 °C	-32.6 kcal/mol
GCTCCGCGAAAGCTGAGC ((((.((....)).))))	61.1 °C	-32.3 kcal/mol
GCTCCTGCGAAAGCAAGC (((..(((....))))))	26.7 °C	-9.07 kcal/mol
GCTCCTGGAAACAGGGGC ((.((((....)))).))	57.4 °C	-39.6 kcal/mol
GCTCGACGAAAGTCAAGC (((.(((....))).)))	51.8 °C	-27.7 kcal/mol
GCTCGAGAAATCGAGC ((((((....))))))	66.5 °C	-37.4 kcal/mol
GCTCGAGGAAACTCGGGC ((.((((....)))).))	59.9 °C	-38.9 kcal/mol
